The values below come from ChEMBL document CHEMBL1140264, “Sulfur-substituted alpha-alkyl phenethylamines as selective and reversible MAO-A inhibitors: biological activities, CoMFA analysis, and active site modeling” (J Med Chem, 2005).

What is called IC50 is the concentration that gives 50% inhibition. High values mean weaker potency in that assay, low ones greater potency in that assay. As a reminder, the Inhibition is the change of the read-out against control, counted positive when it falls.

Molecules are shown by their SMILES. Bounds are passed on as bounds.

Series [1] addresses T1, Amine oxidase [flavin-containing] A (Rattus norvegicus, UniProt P21396).
T1 sequence (P21396 whole entry): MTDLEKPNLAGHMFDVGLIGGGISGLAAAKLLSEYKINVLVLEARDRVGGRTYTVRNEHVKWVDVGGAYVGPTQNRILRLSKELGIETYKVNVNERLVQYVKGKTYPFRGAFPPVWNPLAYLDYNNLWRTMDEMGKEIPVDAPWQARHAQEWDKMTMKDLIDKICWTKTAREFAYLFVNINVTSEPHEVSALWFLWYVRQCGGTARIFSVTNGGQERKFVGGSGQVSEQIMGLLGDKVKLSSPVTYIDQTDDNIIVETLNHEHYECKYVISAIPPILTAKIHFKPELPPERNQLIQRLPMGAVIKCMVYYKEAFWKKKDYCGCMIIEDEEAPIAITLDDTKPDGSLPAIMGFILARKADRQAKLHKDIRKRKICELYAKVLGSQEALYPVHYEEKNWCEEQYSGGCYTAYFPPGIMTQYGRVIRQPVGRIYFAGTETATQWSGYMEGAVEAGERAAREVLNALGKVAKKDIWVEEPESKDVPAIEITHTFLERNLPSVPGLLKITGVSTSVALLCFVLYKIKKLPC
Put plainly: Inhibitory concentration against monoamine oxidase A in rat brain mitochondrial suspension. The class given is tissue-based. In outline: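 Crude brain mitochondrial suspension from male Sprague-Dawley rats (180-220 g). MAO-A substrate 5-HT 100 µM; substrate and deaminated metabolite measured by HPLC with electrochemical detection. Inhibition relative to enzyme treated identically without inhibitor. IC50 from % inhibition vs -log[I] curves, 5-8 concentrations each in triplicate; mean ± SD of at least two independent experiments.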

The target in series [2] is T1, Amine oxidase [flavin-containing] A. Put plainly: Percent inhibition of rat brain monoamine oxidase A in mitochondrial suspension after 10 minutes pre-incubation before washing at 10e-7 M. A digest of the protocol: (§1)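 Crude rat brain mitochondrial suspension preincubated 10 min with inhibitor, then washed three times by centrifugation and resuspension. MAO-A activity measured before and after washing by HPLC-ED with 5-HT (100 µM) as selective substrate, against control preparations. Mean ± SD of triplicate determinations.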

For series [3] the target is unchanged. Put plainly: Percent inhibition of rat brain monoamine oxidase A in mitochondrial suspension after 10 minutes pre-incubation and washing at 10e-7 M. In outline: as §1
Series [4] shares this target. Nature of the series: Percent inhibition of rat brain monoamine oxidase A in mitochondrial suspension without pre-incubation at 10e-7 M.
Series [5] shares this target. Nature of the series: Percent inhibition of rat brain monoamine oxidase A in mitochondrial suspension with 30 minutes pre-incubation at 10e-7 M. As to conditions: 0.5 h.

With `COc1cc(SC(C)C)c(OC)cc1CC(C)N` (configuration not stated), in series [1], half-maximal inhibition (IC50) required 27.3 µM.

In series [1], `CCOc1ccc(CC(C)N)cc1` (configuration not stated) displayed an IC50 of 0.2 µM. Still for that read-out and setting: under `CCCSc1cc(OC)c(CC(C)NC)cc1OC` (configuration not stated) stands 0.3 µM; under `COc1cc(SC)cc(OC)c1CC(C)N` (configuration not stated), 0.3 µM.

`CCC(Cc1cc(OC)c(SC)cc1OC)NC` (configuration not stated) came in with an IC50 in series [1] of 15.5 µM. With `COc1cc(Cl)c(CC(C)N)c(OC)c1` (configuration not stated), the Inhibition was 58% in series [2] and 0% in series [3]. The IC50 in series [1] is 0.07 µM. On to `CCSc1cc(OC)c(CC(C)NC)cc1OC` (configuration not stated), for which the IC50 in series [1] amounted to 1.4 µM. Same read-out and setting: next, `CCCSc1cc(OC)c(CC(N)CC)cc1OC` (configuration not stated): 7.6 µM. In the case of `CCSc1cc(OC)c(CC(C)N)c(OC)c1` (configuration not stated), the Inhibition in series [4] worked out at 23.7%; in series [2], 40%; in series [5], 33%; in series [3], 0%. Also, the IC50 in series [1] was found to be 0.08 µM.

`CNC(C)Cc1cc(OC)c(SC)cc1OC` (configuration not stated) returned a half-inhibitory concentration (IC50) in series [1] of 1.8 µM.

With `CC(C)CSc1ccc(CC(C)N)cc1` (configuration not stated), the IC50 in series [1] is 0.4 µM. The same measure, in the same setting: next, `CCCCSc1cc(OC)c(CC(C)N)cc1OC` (configuration not stated): 2.9 µM.

Molecule `CCC(N)Cc1cc(OC)c(SC)cc1OC` (configuration not stated) showed a concentration for half-maximal inhibition (IC50) in series [1] of 30.9 µM. On the same count and under the same terms, next, `CCSc1cc(OC)c(CC(CC)NC)cc1OC` (configuration not stated): 4.5 µM. The same measure, in the same setting: under `CCCCCSc1cc(OC)c(CC(C)N)cc1OC` (configuration not stated) stands 14.3 µM; under `CCCSc1cc(OC)c(CC(CC)NC)cc1OC` (configuration not stated), 1.4 µM. For `COc1cc(SCCc2ccccc2)c(OC)cc1CC(C)N` (configuration not stated), the IC50 in series [1] was above 100 µM.

In the case of `CCSc1ccc(CC(C)N)cc1` (configuration not stated), the IC50 in series [1] was 0.1 µM. Same read-out and setting: next, `COc1ccc(CC(C)N)cc1OC` (configuration not stated): 20 µM; `COc1ccc(CC(C)N)c(OC)c1` (configuration not stated): 0.6 µM; `COc1cc(Br)c(CC(C)N)cc1OC` (configuration not stated): 9.3 µM.

In series [1], `COc1cc(OC)c(CC(C)N)cc1Br` (configuration not stated) registered an IC50 of 13 µM. On the same count and under the same terms, under `CCSc1cc(OC)c(CC(C)N)cc1OC` (configuration not stated) stands 3.8 µM; under `COc1cc(OC)c(CC(C)N)c(OC)c1` (configuration not stated), 0.4 µM. `CCCSc1cc(OC)c(CC(C)N)cc1OC` (configuration not stated): the Inhibition in series [4] is listed as 15.7%; in series [2], 20%; in series [5] it was 20%; in series [3] it was 0%. Further, half-maximal inhibition in series [1] (IC50) required 2.4 µM. For `CC(N)Cc1ccc(Cl)cc1` (configuration not stated), in series [1], the half-maximal inhibitory concentration (IC50) worked out at 4 µM. Take `CCSc1cc(OC)c(CC(N)CC)cc1OC` (configuration not stated): the IC50 in series [1] was 11.8 µM. For `COc1cc(SC)c(OC)cc1CC(C)N` (configuration not stated), the IC50 in series [1] stood at 5.2 µM.

Regarding `COc1cc(CC(C)N)c(OC)cc1I` (configuration not stated), the IC50 in series [1] stood at 44 µM.

`COc1cc(C(F)(F)F)c(OC)cc1CC(C)N` (configuration not stated) had an IC50 in series [1] above 100 µM.

On to `COc1cc(CC(C)N)c(OC)cc1N` (configuration not stated), for which the IC50 in series [1] is above 100 µM. Same read-out and setting: next, `COc1cc([N+](=O)[O-])c(OC)cc1CC(C)N` (configuration not stated): above 100 µM. Consider `COc1ccc(OC)c(CC(C)N)c1` (configuration not stated), for which the 50% inhibitory concentration (IC50) in series [1] is above 100 µM. Same read-out and setting: next, `CSc1ccc(CC(C)N)cc1` (configuration not stated) [4-METHYLTHIOAMPHETAMINE]: 0.2 µM; `COc1cc(CC(C)N)c(OC)cc1Br` (configuration not stated) [BROLAMFETAMINE]: 100 µM. The molecule `COc1cc(CC(C)N)c(OC)cc1C` (configuration not stated) [DOM] showed a half-inhibitory concentration (IC50) in series [1] of 24 µM. On the same count and under the same terms, under `COc1ccc(CC(C)N)cc1` (configuration not stated) [PARA-METHOXYAMPHETAMINE] stands 0.3 µM.
